This note sets out measurements from ChEMBL document CHEMBL4334464, “From Phenylthiazoles to Phenylpyrazoles: Broadening the Antibacterial Spectrum toward Carbapenem-Resistant Bacteria” (J Med Chem, 2019).

One data set concerns Salmonella enteritidis. The data set can be described thus: Antibacterial activity against Salmonella enteritidis ATCC 14028 infected in mouse J774 cells assessed as reduction in intracellular bacterial cells at 2 times MIC incubated for 24 hrs followed by re-plating on TSA plate and measured after 18 to 22 hrs relative to control. The arrangement: scale not given: the % may be the effect or the level left. It is filed as functional, Salmonella enterica subsp. enterica serovar Enteritidis. In short, it runs like this:
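J774 murine macrophages infected with Salmonella enteritidis ATCC 14028, then treated at 2×MIC for 24 h, in triplicate. Read-out is the percent reduction in intracellular colony forming units versus the untreated control.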

Data set [1] relates to Staphylococcus aureus. The data set can be described thus: Antibacterial activity against methicillin-resistant Staphylococcus aureus NRS123-USA400 clinical isolates assessed as ratio of MIC after and before 10 serial passages by broth microdilution assay. It is filed as functional. In short, it runs like this:
(§1)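 MRSA USA400 was serially passaged over a 14-day period in the presence of each compound or control antibiotic. MIC was determined by broth microdilution after each passage. A four-fold rise in MIC was taken as a sign of resistance.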
(In general: Broth dilution looks for growth in wells or tubes with falling amounts of substance.)

Data set [2] is described as follows: Clearance in Sprague-Dawley rat at 5 mg/kg, iv administered as bolus dose measured over 12 hrs by LC-MS/MS analysis. It is filed as ADME, organism-based. The note with it: in vivo.
The test system of data set [3] is Staphylococcus aureus. Put plainly: Potency index, ratio of compound effect to vancomycin effect for antibiofilm activity against methicillin-resistant Staphylococcus aureus NRS384-USA300 clinical isolates at 0.5 times MIC. It is filed as functional.
A short description of data set [4]: Apparent permeability across apical to basolateral side in human Caco2 cells after 2 hrs by LC/MS/MS analysis. It is filed as ADME, cell-based. The note with it: Caco-2. A general note: Caco-2 monolayers are a common model of the intestinal barrier.
In data set [5] the test system is Staphylococcus aureus. The data set can be described thus: Antibacterial activity against methicillin-resistant Staphylococcus aureus NRS123-USA400 clinical isolates over 14 serial passages by broth microdilution assay. The class given is functional, organism-based. In short, it runs like this:
as §1

Data set [6] is described as follows: Half life in human liver microsomes in presence of NADPH by LC/MS/MS analysis. It is filed as ADME, Microsome.
Data set [7] in a line: Intrinsic clearance in human liver microsomes in presence of NADPH by LC/MS/MS analysis. The class given is ADME, Microsome. The note with it: read-out: CLH.
A short description of data set [8]: Half life in human liver microsomes in absence of NADPH by LC/MS/MS analysis. It is filed as ADME, Microsome. In general terms: Liver microsomes are a subcellular fraction often used to study metabolism.
A short description of data set [9]: Stability in human liver microsomes assessed as compound remaining incubated for 60 mins in absence of NADPH by LC/MS/MS analysis. It is filed as ADME, Microsome. Particulars: read-out: Stability. In short, it runs like this:
(§2)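 Two independent runs (1st and 2nd) were done at each time point, and the mean percent remaining is reported. Incubations were run both with and without NADPH. Half-life and intrinsic clearance (Clint) were derived from the time-course data.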

The nature of data set [10]: Intrinsic clearance in human liver microsomes in absence of NADPH by LC/MS/MS analysis. It is filed as ADME, Microsome. Particulars: read-out: CLH.
In data set [11] the test system is Staphylococcus aureus. The data set can be described thus: Antibacterial activity against methicillin-resistant Staphylococcus aureus NRS123-USA400 infected in mouse J774 cells assessed as reduction in intracellular bacterial cells at 2 times MIC incubated for 24 hrs followed by re-plating on TSA plate and measured after 18 to 22 hrs relative to control. It is filed as functional. The arrangement: scale not given: the % may be the effect or the level left. In short, it runs like this: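 J774 murine macrophages were infected with MRSA USA400 and then treated at 2×MIC for 24 h, in triplicate. The read-out was percent reduction in intracellular colony-forming units versus untreated infected cells.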

The nature of data set [12]: Stability in human liver microsomes assessed as compound remaining incubated for 15 mins in presence of NADPH by LC/MS/MS analysis. The class given is ADME, Microsome. The note with it: read-out: Stability. In short, it runs like this: as §2
Data set [13] in a line: Stability in human liver microsomes assessed as compound remaining measured immediately in absence of NADPH by LC/MS/MS analysis. The class given is ADME, Microsome. Particulars: read-out: Stability. In short, it runs like this:
as §2

A short description of data set [14]: Stability in human liver microsomes assessed as compound remaining incubated for 60 mins in presence of NADPH by LC/MS/MS analysis. It is filed as ADME, Microsome. Particulars: read-out: Stability. In short, it runs like this: as §2
Data set [15] in a line: Stability in human liver microsomes assessed as compound remaining incubated for 45 mins in absence of NADPH by LC/MS/MS analysis. The class given is ADME, Microsome. The note with it: read-out: Stability. In short, it runs like this:
as §2

A short description of data set [16]: Half life in Sprague-Dawley rat at 5 mg/kg, iv administered as bolus dose measured over 12 hrs by LC-MS/MS analysis. The class given is ADME, organism-based. The note with it: in vivo.
Data set [17] has as its system Staphylococcus aureus. The data set can be described thus: Antibacterial activity against methicillin-resistant Staphylococcus aureus NRS123-USA400 clinical isolates assessed as ratio of MIC after and before 8 serial passages by broth microdilution assay. The class given is functional. In short, it runs like this: as §1
For data set [18], the system named is Staphylococcus aureus. Put plainly: Antibacterial activity against methicillin-resistant Staphylococcus aureus NRS123-USA400 clinical isolates assessed as ratio of MIC after and before 14 serial passages by broth microdilution assay. It is filed as functional. In short, it runs like this: as §1

Calls of active or inactive are those of the source. The calls are words filed in the database; no cut-off is given here.

Regarding `C/C(=N\NC(=N)N)c1cnn(-c2ccc(C#Cc3ccccc3)cc2)c1C`, the Activity with Salmonella enteritidis worked out at 70%. Moreover, in the data set with Staphylococcus aureus [1], the Ratio is on record as 1.
In turn, `C/C(=N\NC(=N)N)c1cnn(-c2ccc(C#CC3CCCC3)cc2)c1C` showed a clearance in [2] of 16.7 mL/min. Also, the Ratio in the data set on Staphylococcus aureus [3] turned out to be 2. Moreover, the Papp A→B at 2 h in data set [4] worked out at 0.01 ×10⁻⁶ cm/s. The result in the data set with Staphylococcus aureus [5] was Active. For the same compound, the half-life was 3.23 h in data set [6], 8.42 h in data set [8] and 10.5 h in [16]. For the same compound, the microsomal CLint in data set [7] was 35.8 µL/min/mg; in data set [10] it was under 116 µL/min/mg. In addition, the remaining at 1 h in data set [9] was determined as 91%; in [14] it was 82%. Further, the Activity is recorded as 98% in the data set on Salmonella enteritidis and 90% in the data set on Staphylococcus aureus [11]. Moreover, in data set [12], the remaining at 0.25 h is 93%. Besides, the remaining at 0 min in data set [13] came out at 100%. In addition, in [15], the remaining at 0.75 h is 99%.
`C/C(=N\NC1=NCCN1)c1cnn(-c2ccc(C#CC3CCCC3)cc2)c1C`: in [4], the Papp A→B at 2 h worked out at 0.1 ×10⁻⁶ cm/s. Further, the figures for the Ratio with Staphylococcus aureus [17] and in the data set with Staphylococcus aureus [18] were 1 and 2, respectively. Moreover, the half-life in [6] was 2.55 h; in [8], 20.3 h. In addition, the microsomal CLint in data set [7] is 42.3 µL/min/mg; in data set [10], under 116 µL/min/mg. For the same compound, the remaining at 1 h in [9] turned out to be 97%; in data set [14], 79%. Besides, in the data set on Staphylococcus aureus [11], the Activity is 98.4%. The remaining at 0.25 h in data set [12] came to 99%. For the same compound, the remaining at 0 min in [13] amounted to 100%. Moreover, in data set [15], the remaining at 0.75 h stood at 97%.

The clearance is a measure of how efficiently the substance is removed, as volume per time. For orientation: Papp A→B means the apparent permeability from the apical to the basolateral side of a cell layer. By half-life is commonly meant how long it takes for the measured level to halve.
